Active and inactive are the calls of the source. The rule behind the calls is not given here.
Legend:
HOP-92 = test: Cytotoxicity against human HOP92 cells; assay type: functional, cell-based
Summary of the method: (§1)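 Run within the NCI-60 human tumour cell line screen panel.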

NCI-H460 = test: Cytotoxicity against human NCI-H460 cells; assay type: functional, cell-based; summary of the method: as §1
SF-295 = test: Cytotoxicity against human SF295 cells; assay type: functional, cell-based; summary of the method: as §1
U-251 = test: Cytotoxicity against human U251 cells; assay type: functional, cell-based; summary of the method: as §1
Malme-3M = test: Cytotoxicity against human MALME-3M cells; assay type: functional, cell-based; summary of the method: as §1
SK-MEL-28 = test: Cytotoxicity against human SK-MEL-28 cells; assay type: functional, cell-based; summary of the method: as §1
SK-MEL-5 = test: Cytotoxicity against human SK-MEL-5 cells; assay type: functional, cell-based; summary of the method: as §1
UACC-62 = test: Cytotoxicity against human UACC62 cells; assay type: functional, cell-based; summary of the method: as §1
SK-OV-3 = test: Cytotoxicity against human SKOV3 cells; assay type: functional, cell-based; summary of the method: as §1
A498 = test: Cytotoxicity against human A498 cells; assay type: functional, cell-based; summary of the method: as §1
ACHN = test: Cytotoxicity against human ACHN cells; assay type: functional, cell-based; summary of the method: as §1
MOLT-4 = test: Cytotoxicity against human MOLT4 cells; assay type: functional, cell-based; summary of the method: as §1
Fusarium incarnatum = test: Antimicrobial activity against Fusarium pallidoroseum at 50 ug/disk by Kirby-Bauer disk diffusion assay; assay type: functional, organism-based
Candida albicans = test: Antimicrobial activity against Candida albicans at 50 ug/disk by Kirby-Bauer disk diffusion assay; assay type: functional, organism-based
Escherichia coli = test: Antimicrobial activity against Escherichia coli at 50 ug/disk by Kirby-Bauer disk diffusion assay; assay type: functional, organism-based
Staphylococcus aureus = test: Antimicrobial activity against Staphylococcus aureus at 50 ug/disk by Kirby-Bauer disk diffusion assay; assay type: functional, organism-based
[1] = test system: Burkholderia thailandensis; test: Antimicrobial activity against Burkholderia thailandensis at 50 ug/disk by Kirby-Bauer disk diffusion assay; assay type: functional

Row | Structure (SMILES) | Activity (HOP-92) | Activity (NCI-H460) | Activity (SF-295) | Activity (U-251) | Activity (Malme-3M) | Activity (SK-MEL-28) | Activity (SK-MEL-5) | Activity (UACC-62) | Activity (SK-OV-3) | Activity (A498) | Activity (ACHN) | Activity (MOLT-4) | IC50 (HOP-92) [nM] | IC50 (NCI-H460) [nM] | IC50 (SF-295) [nM] | IC50 (U-251) [nM] | IC50 (Malme-3M) [nM] | IC50 (SK-MEL-28) [nM] | IC50 (SK-MEL-5) [nM] | IC50 (UACC-62) [nM] | other results
1 | [C-]#[N+]C(=C\c1ccc(OC)cc1)/C(=C/c1ccc(OC)cc1)[N+]#[C-] | inactive | inactive | inactive | inactive | inactive | inactive | inactive | inactive | inactive | inactive | inactive | inactive | – | – | – | – | – | – | – | – | –
2 | COc1ccc(/C=C(NC=O)/C(=C/c2ccc(O)cc2)NC=O)cc1 | – | – | – | – | – | – | – | – | – | – | – | – | > 2500 | 1840 | > 2500 | > 2500 | > 2500 | 2030 | > 2500 | > 2500 | IC50 (SK-OV-3): 2130 nM; IC50 (A498): 1720 nM; IC50 (ACHN): 1370 nM; IC50 (MOLT-4): 1810 nM
3 | [C-]#[N+]C(=C\c1ccc(OC)cc1)/C(=C/c1ccc(OS(=O)(=O)O)cc1)[N+]#[C-] | inactive | inactive | inactive | inactive | inactive | inactive | inactive | inactive | inactive | inactive | inactive | inactive | – | – | – | – | – | – | – | – | Activity (Fusarium incarnatum): inactive; Activity (Candida albicans): inactive; Activity (Escherichia coli): inactive; Activity (Staphylococcus aureus): inactive; Activity [1]: inactive
4 | COc1ccc(/C=C(NC=O)/C(=C/c2ccc(OS(=O)(=O)O)cc2)NC=O)cc1 | inactive | inactive | inactive | inactive | inactive | inactive | inactive | inactive | inactive | inactive | inactive | inactive | – | – | – | – | – | – | – | – | Activity (Fusarium incarnatum): inactive; Activity (Candida albicans): inactive; Activity (Escherichia coli): inactive; Activity (Staphylococcus aureus): inactive; Activity [1]: inactive
5 | COc1ccc(/C=C(NC=O)/C(=C/c2ccc(OC)cc2)NC=O)cc1 | – | – | – | – | – | – | – | – | – | – | – | – | 890 | 1120 | 700 | 920 | 650 | 980 | 810 | 750 | IC50 (SK-OV-3): 840 nM; IC50 (A498): 860 nM; IC50 (ACHN): > 2500 nM; IC50 (MOLT-4): > 2500 nM
6 | [C-]#[N+]C(=C\c1ccc(O)cc1)/C(=C/c1ccc(OC)cc1)[N+]#[C-] | inactive | inactive | inactive | inactive | inactive | inactive | inactive | inactive | inactive | inactive | inactive | inactive | – | – | – | – | – | – | – | – | –
